Assay results: ChEMBL document CHEMBL1123359, “3,4-Dihydro-2-phenyl-2H-pyrano[2,3-b]pyridines with potent antirhinovirus activity” (1986)
The source made the active and inactive calls. The rule behind the calls is not given here.

Test system: not listed separately
Experiment: Activity against polio type 2; No activity
Type: functional
Conditions: not given

SMILES | Activity
Clc1ccc(C2CCc3cc(Br)cnc3O2)cc1Cl (stereo unspecified) | inactive

Test system: Human rhinovirus sp.
Experiment: Concentration required to reduce Rhino virus type 64 induced plaque formation in HeLa cell culture to 50% of control
Type: functional
Conditions: read-out: ID50 (the source's name)
Summary of the method: (§1)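 HeLa monolayers were grown at 36 °C in Eagle's MEM with Earle's salts, 1% antibiotic and 7-10% heat-inactivated fetal calf serum, with serum cut to 1-2% for maintenance. Plaque reduction cultures were incubated 48-72 h at 33 °C. RV-1A was propagated in HeLa; RV-9 was ATCC VR489.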

SMILES | IC50
Clc1ccc(C2C=Cc3cc(Br)cnc3O2)cc1Cl (stereo unspecified) | 60 nM
Clc1ccc(C2C=Cc3cc(Cl)cnc3O2)cc1 (stereo unspecified) | 470 nM
CS(=O)(=O)c1cnc2c(c1)CCC(c1ccc(Cl)cc1)O2 (stereo unspecified) | 250 nM
Clc1ccc(C2CCc3cccnc3O2)cc1Cl (stereo unspecified) | 640 nM
Clc1ccc(C2=CCc3cc(Br)cnc3O2)cc1Cl | 12900 nM
Clc1ccc(C2CCc3cc(Cl)cnc3O2)cc1 (stereo unspecified) | 110 nM
Brc1cnc2c(c1)CCC(c1ccccc1)O2 (stereo unspecified) | 3550 nM
CCCCSc1cnc2c(c1)CCC(c1ccc(Cl)c(Cl)c1)O2 (stereo unspecified) | 1390 nM
Clc1ccc(C2CCc3cc(Br)cnc3O2)cc1Cl (stereo unspecified) | 60 nM
CS(=O)(=O)c1cnc2c(c1)CCC(c1ccc(Cl)c(Cl)c1)O2 (stereo unspecified) | 10 nM
CSc1cnc2c(c1)CCC(c1ccc(Cl)c(Cl)c1)O2 (stereo unspecified) | 30 nM
CC1(c2ccc(Cl)c(Cl)c2)CCc2cc(Cl)cnc2O1 (stereo unspecified) | 400 nM
Clc1ccc(C2CCc3cc(Br)cnc3O2)cc1 (stereo unspecified) | 30 nM
C[S+]([O-])c1cnc2c(c1)CCC(c1ccc(Cl)c(Cl)c1)O2 (stereo unspecified) | 9 nM
Cc1ccc(C2CCc3cc(Br)cnc3O2)cc1 (stereo unspecified) | 230 nM
Clc1cnc2c(c1)CCC(c1ccc(Cl)c(Cl)c1)O2 (stereo unspecified) | 30 nM

Test system: not listed separately
Experiment: Activity against mengovirus.; No activity
Type: functional
Conditions: not given

SMILES | Activity
Clc1ccc(C2CCc3cc(Br)cnc3O2)cc1Cl (stereo unspecified) | inactive

Test system: HeLa
Experiment: The cell growth inhibition ( CGI) concentration denotes the lowest concentration at which the effect on HeLa cell colony formation became apparent.
Type: functional, Homo sapiens
Conditions: not given
Summary of the method: (§2)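 The assay scored effects of compound on the growth and morphology of HeLa cell colonies. HeLa stocks were kept in Eagle's MEM with Earle's salts, 1% antibiotic and 7-10% heat-inactivated fetal calf serum at 36 °C. The value is the lowest concentration at which a colony effect became apparent.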

SMILES | CGI
Clc1ccc(C2C=Cc3cc(Br)cnc3O2)cc1Cl (stereo unspecified) | 14 µM
Clc1ccc(C2C=Cc3cc(Cl)cnc3O2)cc1 (stereo unspecified) | 9 µM
CSc1cnc2c(c1)CCC(c1ccc(Cl)c(Cl)c1)O2 (stereo unspecified) | 15 µM

Test system: HeLa
Experiment: Concentration required to reduce Rhino virus type 64 induced plaque formation in HeLa cell culture to 50% of control; The highest concentration tested failed to provide 50% protection.
Type: functional
Conditions: Homo sapiens, read-out: ID50 (the source's name)

SMILES | IC50
Brc1cnc2c(c1)C=CC(c1ccccc1)O2 (stereo unspecified) | > 3470 nM

Test system: HeLa
Experiment: Concentration required to reduce Rhino virus type 1A induced plaque formation in HeLa cell culture to 50% of control; The highest concentration tested failed to provide 50% protection.
Type: functional
Conditions: Homo sapiens, read-out: ID50 (the source's name)
Summary of the method: as §1, with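 “VR489. Plaque counts as % of compound-free control were plotted against log concentration, and the 50% point was found by linear regression.” for “VR489.”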

SMILES | IC50
CS(=O)(=O)c1cnc2c(c1)CCC(c1ccccc1)O2 (stereo unspecified) | > 17000 nM

Test system: Human rhinovirus sp.
Experiment: Concentration required to reduce Rhino virus type 9 induced plaque formation in HeLa cell culture to 50% of control
Type: functional
Conditions: read-out: ID50 (the source's name)
Summary of the method: as §1

SMILES | IC50
Clc1ccc(C2C=Cc3cc(Br)cnc3O2)cc1Cl (stereo unspecified) | 110 nM
Clc1ccc(C2C=Cc3cc(Cl)cnc3O2)cc1 (stereo unspecified) | 2300 nM
CS(=O)(=O)c1cnc2c(c1)CCC(c1ccc(Cl)cc1)O2 (stereo unspecified) | 1420 nM
Clc1ccc(C2CCc3cccnc3O2)cc1Cl (stereo unspecified) | 2180 nM
Clc1ccc(C2=CCc3cc(Br)cnc3O2)cc1Cl | 590 nM
Clc1ccc(C2CCc3cc(Cl)cnc3O2)cc1 (stereo unspecified) | 640 nM
Brc1cnc2c(c1)CCC(c1ccccc1)O2 (stereo unspecified) | 4760 nM
CCCCSc1cnc2c(c1)CCC(c1ccc(Cl)c(Cl)c1)O2 (stereo unspecified) | 6300 nM
Clc1ccc(C2CCc3cc(Br)cnc3O2)cc1Cl (stereo unspecified) | 220 nM
CS(=O)(=O)c1cnc2c(c1)CCC(c1ccc(Cl)c(Cl)c1)O2 (stereo unspecified) | 140 nM
CSc1cnc2c(c1)CCC(c1ccc(Cl)c(Cl)c1)O2 (stereo unspecified) | 150 nM
CC1(c2ccc(Cl)c(Cl)c2)CCc2cc(Cl)cnc2O1 (stereo unspecified) | 580 nM
Clc1ccc(C2CCc3cc(Br)cnc3O2)cc1 (stereo unspecified) | 30 nM
C[S+]([O-])c1cnc2c(c1)CCC(c1ccc(Cl)c(Cl)c1)O2 (stereo unspecified) | 30 nM
Cc1ccc(C2CCc3cc(Br)cnc3O2)cc1 (stereo unspecified) | 390 nM
Clc1cnc2c(c1)CCC(c1ccc(Cl)c(Cl)c1)O2 (stereo unspecified) | 290 nM

Test system: Human rhinovirus 1A
Experiment: Concentration required to reduce Rhino virus type 1A induced plaque formation in HeLa cell culture to 50% of control
Type: functional
Conditions: read-out: ID50 (the source's name)
Summary of the method: as §1

SMILES | IC50
Clc1ccc(C2C=Cc3cc(Br)cnc3O2)cc1Cl (stereo unspecified) | 530 nM
Clc1ccc(C2C=Cc3cc(Cl)cnc3O2)cc1 (stereo unspecified) | 180 nM
CS(=O)(=O)c1cnc2c(c1)CCC(c1ccc(Cl)cc1)O2 (stereo unspecified) | 1420 nM
Clc1ccc(C2CCc3cccnc3O2)cc1Cl (stereo unspecified) | 70 nM
Clc1ccc(C2CCc3cc(Cl)cnc3O2)cc1 (stereo unspecified) | 700 nM
Brc1cnc2c(c1)CCC(c1ccccc1)O2 (stereo unspecified) | 410 nM
CCCCSc1cnc2c(c1)CCC(c1ccc(Cl)c(Cl)c1)O2 (stereo unspecified) | 2830 nM
Clc1ccc(C2CCc3cc(Br)cnc3O2)cc1Cl (stereo unspecified) | 30 nM
CS(=O)(=O)c1cnc2c(c1)CCC(c1ccc(Cl)c(Cl)c1)O2 (stereo unspecified) | 470 nM
CSc1cnc2c(c1)CCC(c1ccc(Cl)c(Cl)c1)O2 (stereo unspecified) | 120 nM
Brc1cnc2c(c1)C=CC(c1ccccc1)O2 (stereo unspecified) | 1490 nM
CC1(c2ccc(Cl)c(Cl)c2)CCc2cc(Cl)cnc2O1 (stereo unspecified) | 1090 nM
Clc1ccc(C2CCc3cc(Br)cnc3O2)cc1 (stereo unspecified) | 30 nM
C[S+]([O-])c1cnc2c(c1)CCC(c1ccc(Cl)c(Cl)c1)O2 (stereo unspecified) | 260 nM
Cc1ccc(C2CCc3cc(Br)cnc3O2)cc1 (stereo unspecified) | 70 nM
Clc1cnc2c(c1)CCC(c1ccc(Cl)c(Cl)c1)O2 (stereo unspecified) | 60 nM

Test system: HeLa
Experiment: Concentration required to reduce Rhino virus type 9 induced plaque formation in HeLa cell culture to 50% of control; The highest concentration tested failed to provide 50% protection.
Type: functional
Conditions: Homo sapiens, read-out: ID50 (the source's name)
Summary of the method: as §1, with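 “VR489. Plaque counts as % of compound-free control were plotted against log concentration, and the 50% point was found by linear regression.” for “VR489.”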

SMILES | IC50
Clc1ccc(C2=CCc3cc(Br)cnc3O2)cc1Cl | > 14000 nM
Brc1cnc2c(c1)C=CC(c1ccccc1)O2 (stereo unspecified) | > 3470 nM

Test system: HeLa
Experiment: Lowest concentration at which the effect on HeLa cell colony formation became apparent.
Type: functional, Homo sapiens
Conditions: not given
Summary of the method: as §2

SMILES | CGI
Clc1ccc(C2CCc3cc(Cl)cnc3O2)cc1 (stereo unspecified) | 35 µM
Clc1ccc(C2CCc3cc(Br)cnc3O2)cc1Cl (stereo unspecified) | 28 µM
CS(=O)(=O)c1cnc2c(c1)CCC(c1ccc(Cl)c(Cl)c1)O2 (stereo unspecified) | 56 µM
Clc1cnc2c(c1)CCC(c1ccc(Cl)c(Cl)c1)O2 (stereo unspecified) | 16 µM
